In publication PMC3589821 (Biochemistry, 2013):
Changes are numbered by the printed parent chain.

Columns and labels:
Ath α-DOX [1] = biological target: T1, Ath α-DOX (Arabidopsis thaliana, UniProt Q9SGH6, H318Q); experiment: oxygen electrode, oxygenase activity; assay type: biochemical; conditions: co-substrate O2
T1 sequence (Q9SGH6 1-639 H318Q): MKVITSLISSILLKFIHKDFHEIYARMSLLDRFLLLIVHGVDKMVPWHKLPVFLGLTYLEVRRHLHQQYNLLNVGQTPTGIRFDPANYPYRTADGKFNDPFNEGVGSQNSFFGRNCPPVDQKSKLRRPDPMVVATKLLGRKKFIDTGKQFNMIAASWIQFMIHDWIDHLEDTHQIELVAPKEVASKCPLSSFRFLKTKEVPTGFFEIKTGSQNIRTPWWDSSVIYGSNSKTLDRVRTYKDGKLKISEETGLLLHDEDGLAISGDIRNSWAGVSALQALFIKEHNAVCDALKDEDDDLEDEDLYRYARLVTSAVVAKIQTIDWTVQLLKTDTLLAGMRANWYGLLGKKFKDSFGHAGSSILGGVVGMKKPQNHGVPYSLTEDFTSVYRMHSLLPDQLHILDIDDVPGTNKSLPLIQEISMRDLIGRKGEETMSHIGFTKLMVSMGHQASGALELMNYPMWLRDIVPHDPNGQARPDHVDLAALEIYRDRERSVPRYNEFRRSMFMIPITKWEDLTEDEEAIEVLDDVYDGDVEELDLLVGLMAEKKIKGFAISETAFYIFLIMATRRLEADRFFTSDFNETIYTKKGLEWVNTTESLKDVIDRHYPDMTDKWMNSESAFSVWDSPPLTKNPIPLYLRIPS

Ath α-DOX [2] = biological target: T2, Ath α-DOX (Arabidopsis thaliana, UniProt Q9SGH6); experiment: oxygen electrode, oxygenase activity; assay type: biochemical; conditions: co-substrate O2
T2 sequence (Q9SGH6 1-639): T1 sequence (Q9SGH6 1-639 H318Q) with Q318H
Method in brief: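 Codon-optimized Ath α-DOX (wild type or point mutants) was expressed in E. coli M15 with 1mM IPTG and 250μM δ-aminolevulinic acid at 23°C for 16 h. It was solubilized in 0.7% C10M, purified by IMAC and size exclusion, and dialyzed a week in 20mM TRIS pH 8.0, 150mM NaCl, 0.2% C10M to remove imidazole. O2 consumption was followed by oxygen electrode with αLA, LA or OA substrates. KM values came from triplicate measurements.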

Ath α-DOX [3] = biological target: T2, Ath α-DOX; experiment: X-ray crystal structure, […] Å; assay type: binding; conditions: iron liganded to His-389; water as sixth ligand; pH 8.0
Ath α-DOX [4] = biological target: T2, Ath α-DOX; experiment: oxygen electrode, oxygenase activity; assay type: biochemical; conditions: 1 mM imidazole, 60 min preincubation

Km (Ath α-DOX [2]) [µM]	SMILES	other results
15 ± 1.9	CCCCCCCC/C=C\CCCCCCCC(=O)O [OA, oleic acid]	
	C=CC1=C(C)C2=Cc3c(C=C)c(C)c4[n]3[Fe+][n]3c(c(C)c(CCC(=O)O)c3=CC3=NC(=C4)C(C)=C3CCC(=O)O)=CC1=N2 [heme]	X-ray crystal structure, 1.70 Å (Ath α-DOX [3]): The heme is liganded to the side chain of His-389
	c1c[nH]cn1 [imidazole]	% reduction in activity at 1 mM (Ath α-DOX [4]): 50%
36 ± 3.2	CC/C=C\C/C=C\C/C=C\CCCCCCCC(=O)O [αLA, α-linolenic acid]	

SMILES	Km (Ath α-DOX [2]) [µM]	other results
CCCCC/C=C\C/C=C\CCCCCCCC(=O)O [LA, linoleic acid]	23 ± 2	Km (Ath α-DOX [1]): 18.2 ± 2.4 µM
